Assay results from different studies.
Compare with care: the assays were run in different laboratories. pEC50, pIC50: −log10 of the molar value. Values after ≈ are worked out from the molar mass of the structure shown.

Compound	organism	test	system	conditions	endpoint	result
COc1ccc(C2Oc3ccccc3C=C2[N+](=O)[O-])cc1 (stereo not drawn)	Leishmania tropica	parasite growth	THP-1	72 h, intracellular, amastigote	IC50	150 µg/mL
CNC(=S)NN=Cc1ccc(OC)c(OC)c1	Leishmania tropica	parasite growth	J774.A1	72 h, intracellular, amastigote	pIC50	3.34
COc1ccc(N=Nc2c(N)nn3c(-c4ccc(Cl)cc4Cl)cc(-c4ccc(OCc5ccccc5)cc4)nc23)cc1	Saccharomyces cerevisiae	microbial growth, broth dilution	ATCC9763	–	MIC	125 µg/mL (≈ 210 µM)
CNC(=S)NN=Cc1ccc(C)cc1	Leishmania tropica	parasite growth	J774.A1	72 h, intracellular, amastigote	pIC50	3.35
O=[N+]([O-])C1=Cc2ccccc2OC1c1ccccc1Br (stereo not drawn)	Leishmania tropica	parasite growth	THP-1	72 h, intracellular, amastigote	IC50	154 µg/mL
CCOC(=O)C1=C(CN2CCC(C(=O)Nc3ccccc3B(O)O)C2)NC(c2nccs2)=NC1c1ccc(F)cc1Br (stereo not drawn)	Hepatitis B virus	viral replication, inhibitor, qPCR	HepDES19	72 h	pEC50	5.71
Cc1ccc(COc2ccc(C3Oc4ccccc4C=C3[N+](=O)[O-])cc2)cc1 (stereo not drawn)	Leishmania tropica	parasite growth	THP-1	72 h, intracellular, amastigote	IC50	150 µg/mL
CC(=O)N1CCN(c2ccc(OCC3COC(Cn4ccnc4)(c4ccc(Cl)cc4Cl)O3)cc2)CC1 (stereo not drawn)	Saccharomyces cerevisiae	microbial growth, broth dilution	ATCC9763	–	MIC	1.95 µg/mL (≈ 3.67 µM)
O=[N+]([O-])C1=Cc2ccccc2OC1c1ccc(Cl)cc1 (stereo not drawn)	Leishmania tropica	parasite growth	THP-1	72 h, intracellular, amastigote	IC50	155 µg/mL
C[C@@H]1[C@H](O)[C@@H](C)/C=C/C=C/C=C/C=C/C=C/C=C/C=C/[C@H](O[C@@H]2O[C@H](C)[C@@H](O)[C@H](N)[C@@H]2O)C[C@@H]2O[C@](O)(C[C@@H](O)C[C@@H](O)[C@H](O)CC[C@@H](O)C[C@@H](O)CC(=O)O[C@H]1C)C[C@H](O)[C@H]2C(=O)O	Saccharomyces cerevisiae	microbial growth, broth dilution	BY4742	48 h	MIC	0.25 µg/mL (≈ 0.271 µM)
O=[N+]([O-])C1=Cc2ccccc2OC1c1ccc(OCc2ccc(Cl)cc2)cc1 (stereo not drawn)	Leishmania tropica	parasite growth	THP-1	72 h, intracellular, amastigote	IC50	142 µg/mL
CCOC(=O)C1=C(CN2CCN(Cc3cccc(B4OC(C)(C)C(C)(C)O4)c3)CC2)NC(c2nccs2)=NC1c1ccc(F)cc1Br (stereo not drawn)	Hepatitis B virus	viral replication, inhibitor, qPCR	HepDES19	72 h	pEC50	5.89
C[C@@H]1[C@H](O)[C@@H](C)/C=C/C=C/C=C/C=C/C=C/C=C/C=C/[C@H](O[C@@H]2O[C@H](C)[C@@H](O)[C@H](N)[C@@H]2O)C[C@@H]2O[C@](O)(C[C@@H](O)C[C@@H](O)[C@H](O)CC[C@@H](O)C[C@@H](O)CC(=O)O[C@H]1C)C[C@H](O)[C@H]2C(=O)O	Leishmania tropica	parasite growth, MTT	–	72 h, promastigote	pIC50	4.75
CCOC(=O)C1=C(CN2CCC(C(=O)Nc3cccc(B4OC(C)(C)C(C)(C)O4)c3)C2)NC(c2nccs2)=NC1c1ccc(F)cc1Br (stereo not drawn)	Hepatitis B virus	viral replication, inhibitor, qPCR	HepDES19	72 h	pEC50	6.06
COc1ccc(N=Nc2c(N)nn3c(-c4ccc(C)cc4)cc(-c4ccc(OCc5ccccc5)cc4)nc23)cc1	Saccharomyces cerevisiae	microbial killing, broth dilution	ATCC9763	–	MFC	125 µg/mL (≈ 231 µM)
COc1ccc(C=NNC(=S)Nc2cccnc2)cc1	Leishmania tropica	parasite growth, MTT	–	72 h, promastigote	pIC50	3.19
O=[N+]([O-])C1=Cc2ccccc2OC1c1ccccc1OCc1ccccc1Cl (stereo not drawn)	Leishmania tropica	parasite growth	THP-1	72 h, intracellular, amastigote	IC50	171 µg/mL

Compound	organism	test	system	conditions	endpoint	result
CCOC(=O)C1=C(CN2CCC[C@@H]2C(=O)Nc2cccc(B(O)O)c2)NC(c2nccs2)=N[C@@H]1c1ccc(F)cc1Br	Hepatitis B virus	viral replication, inhibitor, qPCR	HepDES19	72 h	pEC50	5.59
Cc1ccc(N=Nc2c(N)nn3c(-c4ccc(Cl)cc4Cl)cc(-c4ccc(OCc5ccccc5)cc4)nc23)cc1	Saccharomyces cerevisiae	microbial killing, broth dilution	ATCC9763	–	MFC	125 µg/mL (≈ 216 µM)
CCOC(=O)C1=C(CN2CCN(Cc3ccc(B(O)O)cc3)CC2)NC(c2nccs2)=NC1c1ccc(F)cc1Br (stereo not drawn)	Hepatitis B virus	viral replication, inhibitor, qPCR	HepDES19	72 h	pEC50	6.01
CNC(=S)NN=Cc1ccc([N+](=O)[O-])cc1	Leishmania tropica	parasite growth, MTT	–	72 h, promastigote	pIC50	3.62
Cc1ccc(N=Nc2c(N)nn3c(-c4ccc(C)cc4)cc(-c4ccc(OCc5ccccc5)cc4)nc23)cc1	Saccharomyces cerevisiae	microbial killing, broth dilution	ATCC9763	–	MFC	250 µg/mL (≈ 477 µM)
Fc1ccc(C=NNC(=S)Nc2cccnc2)cc1	Leishmania tropica	parasite growth	J774.A1	72 h, intracellular, amastigote	pIC50	3.70
OC(Cn1cncn1)(Cn1cncn1)c1ccc(F)cc1F	Saccharomyces cerevisiae	microbial growth, broth dilution	BY4742	48 h	MIC	8 µg/mL (≈ 26.1 µM)
S=C(NN=Cc1ccc(Br)cc1)Nc1cccnc1	Leishmania tropica	parasite growth	J774.A1	72 h, intracellular, amastigote	pIC50	3.32
O=[N+]([O-])C1=Cc2ccccc2OC1c1cccc(OCc2ccc(Cl)cc2)c1 (stereo not drawn)	Leishmania tropica	parasite growth	THP-1	72 h, intracellular, amastigote	IC50	149 µg/mL
Cc1ccc(-c2cc(-c3ccc(OCc4ccccc4)cc3)nc3c(N=Nc4ccc(F)cc4)c(N)nn23)cc1	Saccharomyces cerevisiae	microbial killing, broth dilution	ATCC9763	–	MFC	125 µg/mL (≈ 236 µM)
O=[N+]([O-])C1=Cc2ccccc2OC1c1cccc(Br)c1 (stereo not drawn)	Leishmania tropica	parasite growth	THP-1	72 h, intracellular, amastigote	IC50	171 µg/mL
CCOC(=O)C1=C(CN2CCC[C@@H]2C(=O)Nc2ccc(B(O)O)cc2)NC(c2nccs2)=N[C@@H]1c1ccc(F)cc1Br	Hepatitis B virus	viral replication, inhibitor, qPCR	HepDES19	72 h	pEC50	5.41
COc1ccc(N=Nc2c(N)nn3c(-c4ccco4)cc(-c4ccc(OCc5ccccc5)cc4)nc23)cc1	Saccharomyces cerevisiae	microbial growth, broth dilution	ATCC9763	–	MIC	62.5 µg/mL (≈ 121 µM)
CCOC(=O)C1=C(CN2CCCC2C(=O)Nc2cccc(B3OC(C)(C)C(C)(C)O3)c2)NC(c2nccs2)=NC1c1ccc(F)cc1Br (stereo not drawn)	Hepatitis B virus	viral replication, inhibitor, qPCR	HepDES19	72 h	pEC50	6.43
COc1ccc(C=NNC(=S)Nc2cccnc2)cc1OC	Leishmania tropica	parasite growth	J774.A1	72 h, intracellular, amastigote	pIC50	< 3.00
Cc1ccc(N=Nc2c(N)nn3c(-c4ccco4)cc(-c4ccc(OCc5ccccc5)cc4)nc23)cc1	Saccharomyces cerevisiae	microbial killing, broth dilution	ATCC9763	–	MFC	62.5 µg/mL (≈ 125 µM)
